According to ChEMBL document CHEMBL4145650, “Napabucasin and Related Heterocycle-Fused Naphthoquinones as STAT3 Inhibitors with Antiproliferative Activity against Cancer Cells” (J Nat Prod, 2018):
Active and inactive are the calls of the source. The calls are words filed in the database; no cut-off is given here.

Legend:
[1] = system: MDA-MB-231; test: Cell cycle arrest in human MDA-MB-231 cells assessed as accumulation at sub-G0 phase at 10 uM measured after 24 hrs by propidium iodide staining based flow cytometry (reference value: 3%); type: functional
[2] = system: MDA-MB-231; test: Induction of apoptosis in human MDA-MB-231 cells assessed as early apoptotic cells at 10 umol/L measured after 8 hrs by annexin-V-FITC/7-AAD staining based flow cytometric analysis relative to control; type: functional
[3] = system: MDA-MB-231; test: Cell cycle arrest in human MDA-MB-231 cells assessed as accumulation at S phase at 10 uM measured after 24 hrs by propidium iodide staining based flow cytometry (reference value: 12%); type: functional
[4] = system: MDA-MB-231; test: Cell cycle arrest in human MDA-MB-231 cells assessed as accumulation at G1 phase at 10 uM measured after 24 hrs by propidium iodide staining based flow cytometry (reference value: 62%); type: functional
[5] = system: MDA-MB-231; test: Cell cycle arrest in human MDA-MB-231 cells assessed as accumulation at G2 phase at 10 uM measured after 24 hrs by propidium iodide staining based flow cytometry (reference value: 23%); type: functional
[6] = system: K562; test: Induction of superoxide generation in human K562 cells at 5 umol/L measured after 24 hrs in presence of NQO1 inhibitor dicoumarol by DHE staining based flow cytometry; type: functional, cell-based
Outline: (§1)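 Cells were treated with compound at 5 μmol/L or DMSO for 24 h, with or without dicoumarol preincubation (5 μmol/L, 30 min), then stained with DHE for 30 min. 2-OH-DHE fluorescence was read by flow cytometry and expressed relative to vehicle control. At least three independent measurements.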

[7] = system: MDA-MB-231; test: Cell cycle arrest in human MDA-MB-231 cells assessed as accumulation at G1 phase at 30 uM measured after 24 hrs by propidium iodide staining based flow cytometry (reference value: 62%); type: functional
[8] = system: MDA-MB-231; test: Cell cycle arrest in human MDA-MB-231 cells assessed as accumulation at sub-G0 phase at 3 uM measured after 24 hrs by propidium iodide staining based flow cytometry (reference value: 3%); type: functional
[9] = system: MDA-MB-231; test: Cell cycle arrest in human MDA-MB-231 cells assessed as accumulation at S phase at 1 uM measured after 24 hrs by propidium iodide staining based flow cytometry (reference value: 12%); type: functional
[10] = system: MDA-MB-231; test: Cell cycle arrest in human MDA-MB-231 cells assessed as accumulation at G1 phase at 3 uM measured after 24 hrs by propidium iodide staining based flow cytometry (reference value: 62%); type: functional
[11] = system: MDA-MB-231; test: Induction of apoptosis in human MDA-MB-231 cells assessed as early apoptotic cells at 10 umol/L measured after 6 hrs by annexin-V-FITC/7-AAD staining based flow cytometric analysis relative to control; type: functional
[12] = system: MDA-MB-231; test: Induction of superoxide generation in human MDA-MB-231 cells at 5 umol/L measured after 24 hrs in presence of NQO1 inhibitor dicoumarol by DHE staining based flow cytometry; type: functional, cell-based; outline: as §1
[13] = system: MDA-MB-231; test: Cell cycle arrest in human MDA-MB-231 cells assessed as accumulation at S phase at 3 uM measured after 24 hrs by propidium iodide staining based flow cytometry (reference value: 12%); type: functional
[14] = system: MDA-MB-231; test: Induction of apoptosis in human MDA-MB-231 cells assessed as viable cells at 10 umol/L measured after 2 hrs by annexin-V-FITC/7-AAD staining based flow cytometric analysis (reference value: 97 to 98%); type: functional; settings: MDA-MB-231, 2 h, read-out: Activity
[15] = system: MDA-MB-231; test: Cell cycle arrest in human MDA-MB-231 cells assessed as accumulation at G1 phase at 1 uM measured after 24 hrs by propidium iodide staining based flow cytometry (reference value: 62%); type: functional
[16] = system: MDA-MB-231; test: Induction of apoptosis in human MDA-MB-231 cells assessed as early apoptotic cells at 10 umol/L measured after 24 hrs by annexin-V-FITC/7-AAD staining based flow cytometric analysis relative to control; type: functional
[17] = system: MDA-MB-231; test: Cell cycle arrest in human MDA-MB-231 cells assessed as accumulation at G2 phase at 30 uM measured after 24 hrs by propidium iodide staining based flow cytometry (reference value: 23%); type: functional
[18] = system: MDA-MB-231; test: Induction of apoptosis in human MDA-MB-231 cells assessed as viable cells at 10 umol/L measured after 8 hrs by annexin-V-FITC/7-AAD staining based flow cytometric analysis (reference value: 97 to 98%); type: functional; settings: MDA-MB-231, 8 h, read-out: Activity
[19] = system: MDA-MB-231; test: Induction of apoptosis in human MDA-MB-231 cells assessed as viable cells at 10 umol/L measured after 4 hrs by annexin-V-FITC/7-AAD staining based flow cytometric analysis (reference value: 97 to 98%); type: functional; settings: MDA-MB-231, 4 h, read-out: Activity
[20] = system: MDA-MB-231; test: Induction of apoptosis in human MDA-MB-231 cells assessed as late apoptotic cells at 10 umol/L measured after 6 hrs by annexin-V-FITC/7-AAD staining based flow cytometric analysis relative to control; type: functional
[21] = system: MDA-MB-231; test: Cell cycle arrest in human MDA-MB-231 cells assessed as accumulation at S phase at 30 uM measured after 24 hrs by propidium iodide staining based flow cytometry (reference value: 12%); type: functional
[22] = system: MDA-MB-231; test: Cell cycle arrest in human MDA-MB-231 cells assessed as accumulation at G2 phase at 1 uM measured after 24 hrs by propidium iodide staining based flow cytometry (reference value: 23%); type: functional
[23] = system: K562; test: Antiproliferative activity against human K562 cells measured after 48 hrs by MTT assay; type: functional, cell-based; settings: K562, 48 h
Outline: (§2)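 Cells kept in 10% FBS medium with penicillin/streptomycin/L-glutamine at 37 °C, 5% CO2 (MDA-MB-231 in DMEM, K562 in RPMI 1640). Viability read by MTT reduction to formazan after 48 h of exposure. IC50 obtained by nonlinear regression against vehicle control, given as mean ±SD of three independent experiments (n = 2 where footnoted).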

[24] = system: MDA-MB-231; test: Induction of superoxide generation in human MDA-MB-231 cells at 5 umol/L measured after 24 hrs by DHE staining based flow cytometry; type: functional, cell-based; outline: as §1
[25] = system: MDA-MB-231; test: Induction of apoptosis in human MDA-MB-231 cells assessed as viable cells at 10 umol/L measured after 6 hrs by annexin-V-FITC/7-AAD staining based flow cytometric analysis (reference value: 97 to 98%); type: functional; settings: MDA-MB-231, 6 h, read-out: Activity
[26] = system: MDA-MB-231; test: Induction of apoptosis in human MDA-MB-231 cells assessed as late apoptotic cells at 10 umol/L measured after 8 hrs by annexin-V-FITC/7-AAD staining based flow cytometric analysis relative to control; type: functional
[27] = system: MDA-MB-231; test: Antiproliferative activity against human MDA-MB-231 cells measured after 48 hrs by MTT assay; type: functional, cell-based; settings: MDA-MB-231, 48 h; outline: as §2
[28] = system: MDA-MB-231; test: Cell cycle arrest in human MDA-MB-231 cells assessed as accumulation at sub-G0 phase at 30 uM measured after 24 hrs by propidium iodide staining based flow cytometry (reference value: 3%); type: functional
[29] = system: K562; test: Induction of superoxide generation in human K562 cells at 5 umol/L measured after 24 hrs by DHE staining based flow cytometry; type: functional, cell-based; outline: as §1
[30] = system: MDA-MB-231; test: Induction of apoptosis in human MDA-MB-231 cells assessed as late apoptotic cells at 10 umol/L measured after 24 hrs by annexin-V-FITC/7-AAD staining based flow cytometric analysis relative to control; type: functional
[31] = system: MDA-MB-231; test: Cell cycle arrest in human MDA-MB-231 cells assessed as accumulation at sub-G0 phase at 1 uM measured after 24 hrs by propidium iodide staining based flow cytometry (reference value: 3%); type: functional
[32] = system: MDA-MB-231; test: Induction of apoptosis in human MDA-MB-231 cells assessed as viable cells at 10 umol/L measured after 24 hrs by annexin-V-FITC/7-AAD staining based flow cytometric analysis (reference value: 97 to 98%); type: functional; settings: MDA-MB-231, 24 h, read-out: Activity
[33] = system: MDA-MB-231; test: Cell cycle arrest in human MDA-MB-231 cells assessed as accumulation at G2 phase at 3 uM measured after 24 hrs by propidium iodide staining based flow cytometry (reference value: 23%); type: functional
[34] = biological target: T1, Signal transducer and activator of transcription 3 (Homo sapiens, UniProt P40763); test: Inhibition of STAT3 phosphorylation at Y705 in human MDA-MB-231 cells assessed as reduction in ratio of phosphorylated STAT3 to total STAT3 level after 4 hrs by HTRF assay; type: cell-based
T1 sequence (P40763 whole entry): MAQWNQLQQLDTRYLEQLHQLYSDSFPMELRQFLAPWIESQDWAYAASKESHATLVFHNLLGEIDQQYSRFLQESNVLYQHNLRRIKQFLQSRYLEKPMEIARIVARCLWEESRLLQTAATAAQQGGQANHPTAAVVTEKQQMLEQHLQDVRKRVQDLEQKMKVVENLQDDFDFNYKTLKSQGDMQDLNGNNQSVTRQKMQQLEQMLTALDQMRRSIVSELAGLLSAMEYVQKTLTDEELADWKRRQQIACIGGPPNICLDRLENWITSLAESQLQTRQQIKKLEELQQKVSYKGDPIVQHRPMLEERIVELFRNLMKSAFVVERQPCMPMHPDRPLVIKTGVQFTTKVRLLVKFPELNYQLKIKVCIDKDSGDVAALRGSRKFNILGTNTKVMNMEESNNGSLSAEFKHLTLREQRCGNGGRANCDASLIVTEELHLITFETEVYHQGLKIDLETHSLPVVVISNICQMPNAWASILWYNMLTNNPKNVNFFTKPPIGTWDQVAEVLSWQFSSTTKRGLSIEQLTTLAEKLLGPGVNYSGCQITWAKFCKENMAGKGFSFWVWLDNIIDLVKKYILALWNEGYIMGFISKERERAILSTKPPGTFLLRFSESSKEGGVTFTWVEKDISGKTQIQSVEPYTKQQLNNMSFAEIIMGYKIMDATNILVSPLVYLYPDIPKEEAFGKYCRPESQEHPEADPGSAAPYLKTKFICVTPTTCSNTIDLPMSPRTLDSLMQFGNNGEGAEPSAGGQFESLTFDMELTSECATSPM
Outline: (§3)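 MDA-MB-231 cells (10^5/well) were left to adhere overnight, serum-starved for 4 h in DMEM, then treated with 0.1–30 μmol/L compound (0.5% final DMSO) for 4 h at 37 °C. Lysates were incubated 24 h at room temperature with Eu-cryptate/d2 antibody pairs for phospho-STAT3 (Y705) or total STAT3. The 665/620 nm HTRF ratio was taken and phospho/total normalized. EC50 was obtained by nonlinear regression.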

[35] = system: MDA-MB-231; test: Effect on total STAT3 level in human MDA-MB-231 cells at 0.1 to 30 umol/L after 4 hrs by HTRF assay; type: cell-based; settings: mda-mb-231, 4 h; outline: as §3
[36] = biological target: T1, Signal transducer and activator of transcription 3; test: Binding affinity to STAT3 in human MDA-MB-231 cells at 100 uM treated for 1 hr followed by thermolysin addition measured after 30 mins by DARTS-Western blot analysis; type: cell-based
Outline: (§4)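 A nondenaturing lysate of MDA-MB-231 cells (M-PER with protease and phosphatase inhibitors) was incubated with compound at 100 μmol/L or DMSO for 1 h at room temperature in the dark. TNC buffer pH 8.0 was added, then thermolysin (1:3000 of protein) for 30 min at room temperature; undigested controls were kept. Run on SDS-PAGE with 10 μg protein per lane, then Western blot with anti-STAT3.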

[37] = system: MDA-MB-231; test: Induction of apoptosis in human MDA-MB-231 cells assessed as late apoptotic cells at 10 umol/L measured after 4 hrs by annexin-V-FITC/7-AAD staining based flow cytometric analysis relative to control
[38] = biological target: T1, Signal transducer and activator of transcription 3; test: Inhibition of STAT3 phosphorylation at Y705 in human MDA-MB-231 cells after 4 hrs by HTRF assay; type: cell-based; outline: as §3
[39] = biological target: T1, Signal transducer and activator of transcription 3; test: Binding affinity to STAT3 in human MDA-MB-231 cells at 100 uM measured after 1 hr by DARTS-Western blot analysis; type: cell-based; outline: as §4
[40] = system: MDA-MB-231; test: Induction of apoptosis in human MDA-MB-231 cells assessed as late apoptotic cells at 10 umol/L measured after 4 hrs by annexin-V-FITC/7-AAD staining based flow cytometric analysis relative to control; type: functional
[41] = system: MDA-MB-231; test: Induction of apoptosis in human MDA-MB-231 cells assessed as increase in early apoptotic cells at 10 umol/L measured after 4 to 24 hrs by annexin-V-FITC/7-AAD staining based flow cytometric analysis; type: functional, cell-based

Row | Structure (SMILES) | Activity [1] | Activity [3] | Activity [4] | Activity [5] | Activity [6] | Activity [7] | Activity [8] | Activity [9] | Activity [10] | Activity [13] | viability at 10 µM [14] | Activity [15] | Activity [17] | viability at 10 µM [18] | viability at 10 µM [19] | Activity [21] | Activity [22] | IC50 [23] | viability at 10 µM [25] | Activity [26] | further results
1 | CC1(C)CCC2=C(O1)c1ccccc1C(=O)C2=O [LAPACHONE] | 3% | 18% | 53% | 27% | inactive | 57% | 3% | 14% | 63% | 14% | 97% | 62% | 24% | 86% | 93% | 16% | 20% | 1600 nM | 90% | 8% | Activity [2]: 7%; Activity [11]: 4%; Activity [12]: inactive; Activity [16]: 15%; Activity [20]: 7%; Activity [24]: inactive; IC50 [27]: 4300 nM; Activity [28]: 3%; Activity [29]: inactive; Activity [30]: 48%; Activity [31]: 4%; viability at 10 µM [32]: 38%; Activity [33]: 21%
2 | CC(=O)c1cc2c(o1)-c1ccccc1C(=O)C2=O | inactive | 15% | 63% | 20% | inactive | 60% | 5% | 14% | 59% | 13% | 93% | 60% | 20% | 67% | 82% | 15% | 23% | 1100 nM | 83% | 31% | EC50 [34]: 800 nM; Activity [35]: Non-Toxic; Activity [36]: Active; Activity [37]: 14%; EC50 [38]: 870 nM; Activity [39]: inactive; Activity [40]: 14%; IC50 [27]: 740 nM; Activity [28]: 5%; Activity [30]: 89%; Activity [31]: 3%; viability at 10 µM [32]: 9%; Activity [41]: inactive; Activity [33]: 23%
